For the experiment, the target named is Neuropeptide Y receptor type 2 (Homo sapiens) (UniProt P49146). Nature of the experiment: blockers of human NPY-Y2 signalling – HEK293-CNG cells, membrane potential fluorescence, triplicate, confirmation (AID 1257).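 Also: 0% = DMSO with NPY challenge and 100% = BIIE0246 high control.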 The following applies: HEK293 NPY-Y2 CNG channel, at 2.8 µM, stronger effect = higher value. In outline:
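Signal: fluorescence of membrane-potential-sensitive dye; assay system: Y2 HEK293-CNG cell line; also added: NPY 8 nM plus isoproterenol 1 µM, Ro 20-1724 25 µM; control set: BIIE0246 high and DMSO low controls; repeats: three replicates; read-out basis: 30-min to baseline fluorescence ratio, control-normalized; compound: 2.8 µM single dose; schedule: 60 min NPY incubation, room temperature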

The list shows a part of the results. Unmarked numbers belong to inactive results. Active and inactive are the calls of the source.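 The calls were made as follows: active = mean inhibition of triplicate wells above the hit cutoff set in the primary screen (cut at about 17% in these data); inactive = the rest.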

Chain of Neuropeptide Y receptor type 2 (Homo sapiens) (P49146 whole entry, looked up): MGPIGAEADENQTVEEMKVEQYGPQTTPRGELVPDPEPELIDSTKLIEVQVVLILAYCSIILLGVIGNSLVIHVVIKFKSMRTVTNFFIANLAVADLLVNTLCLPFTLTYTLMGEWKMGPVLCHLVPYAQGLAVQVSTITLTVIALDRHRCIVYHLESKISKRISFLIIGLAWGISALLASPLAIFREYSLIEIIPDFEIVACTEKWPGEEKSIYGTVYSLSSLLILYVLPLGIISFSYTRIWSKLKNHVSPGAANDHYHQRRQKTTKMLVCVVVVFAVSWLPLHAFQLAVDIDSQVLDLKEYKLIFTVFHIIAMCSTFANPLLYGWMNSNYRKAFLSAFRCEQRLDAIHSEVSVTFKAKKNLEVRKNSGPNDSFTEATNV

Consider `c1ccc(-c2cc3c(NCC4COc5ccccc5O4)ncnc3s2)cc1` (centres undefined), for which the inhibition was 15.2%.
For `O=S(=O)(Cc1cc(Sc2ccccc2)nc(-c2ccccc2)n1)c1ccccc1`, the inhibition was 7.19%.
For `COc1ccc(/C=C/C(=O)NC(=S)NN2CCCCC2c2cccnc2)cc1` (centres undefined), the inhibition was 63.5% (active).
For `Cc1ccc(CCC(=O)Nc2ncc(Cc3cc(Cl)ccc3Cl)s2)o1` the value was 28.3% (active); for `N#Cc1ccc(N2Cc3ccccc3/C2=N/C(=O)Nc2ccc(Cl)cc2)cc1`, 144% (active); for `Cc1ccccc1OC(=O)Cn1c(C(F)(F)F)nc2ccccc21`, 3.55%.
Consider `Cc1cc(C(=O)OCC(=O)N2c3ccccc3NC(=O)C2(C)C)c(C)n1-c1ccccc1`, for which the inhibition is 17.1%.
For `COc1cccc(-c2ccc(C#N)c(SCC(=O)NCCc3ccc(Cl)cc3)n2)c1`, the inhibition was 23.6% (active).
In the case of `CCOc1ccc(C(O)Cn2c(=N)n(CCN3CCCCC3)c3ccccc32)cc1` (centres undefined), the inhibition was 14.8%.
Under `O=C(CC(O)(C(F)(F)F)C(F)(F)F)Nc1ccc(Cl)c(Cl)c1` stands 8.21%; under `Cc1ccccc1N1CCN(CCCOc2ccc3c(C)cc(=O)oc3c2)CC1`, 21.9% (active).
As to `COc1ccc(NC(=O)/C(Cl)=C(/Cl)S(=O)Cc2ccc(C)cc2)cn1` (centres undefined), the inhibition was 60.8% (active).
With `CN(C)Cc1ccc(F)cc1Sc1cc(Cl)ccc1Cl`, the inhibition was 9.81%.
On to `N#Cc1ccc(C(c2nnnn2CCc2ccccc2)N2CCCCCC2)cc1` (centres undefined), for which the inhibition is 7.32%.
With `COc1ccc(-c2nc3ccccc3n2CCC(C)C)cc1OC`, the inhibition is 7.79%.
In the case of `Cc1ccc(NC(=O)CN2CCC3(O)CCCCC3C2c2ccc3c(c2)OCO3)c(C)c1` (centres undefined), the inhibition is 7.05%.
Under `CCCCC(O)(CCCC)C(=O)NN(C(=O)CCl)c1ccccc1` stands 6.12%; under `CC12CN(Cc3ccccc3)CC(C)(CN(Cc3ccccc3)C1)C2=NO`, 10.7%.
With `O=C1CC(c2cccc(Cl)c2)CC(O)=C1C=Nc1ccccc1` (centres undefined), the inhibition is 16.5%.
Consider `CCOC(=O)C(C)Sc1nc2ccccc2c(=O)n1CC1CCCCC1` (centres undefined), for which the inhibition is 8.48%.
As to `COc1ccc(-c2noc(COc3ccc(Cl)c(C)c3)n2)cc1`, the inhibition was 32.4% (active).
Consider `Cc1ccc(C2=NN(C)c3nc4ccccc4n3C2)cc1`, for which the inhibition was 4.08%.
Consider `C=CCNCCCCOc1ccccc1`, for which the inhibition is -1.34%.
Consider `N=c1n(Cc2ccc(Cl)cc2)c2ccccc2n1CC(O)c1ccco1` (centres undefined), for which the inhibition was 17.8% (active).
For `COc1ccc(/C(N)=N/OC(=O)CCCc2ccccc2)cc1` the value was 8.36%; for `COC(=O)c1ccc(CSc2nc3cc(Cl)ccc3o2)cc1`, 12.9%; for `O=C(Nc1nnc(SCc2c(Cl)cccc2Cl)s1)C1CCCO1` (centres undefined), 15.9%.
For `Cc1cccc(OCC(O)Cn2c(=N)n(CCN3CCOCC3)c3ccccc32)c1` (centres undefined), the inhibition was 6.36%.
In the case of `O=C(Oc1ccccc1)Oc1ccc2c(c1)oc(=O)c1ccccc12`, the inhibition is 6.38%.
In the case of `CCCc1nc(SCC(=O)Nc2ccccc2OC)c2c(=O)n(C)c(=O)n(C)c2n1`, the inhibition is 9.29%.
In the case of `Cc1cc(C)nc(-n2ncc3c2CC(c2ccc(C(C)C)cc2)CC3=O)n1` (centres undefined), the inhibition was 24.2% (active).
On to `Cc1ccc(S(=O)(=O)N(Cc2ccc(Cl)cc2)c2ccccc2C(=O)NCc2cccnc2)cc1`, for which the inhibition is 21.4% (active).
Under `CCOc1ccc(S(=O)(=O)N/N=C(\C)c2ccc(Cl)c(Cl)c2Cl)cc1` stands 16%.
`CCCCCNC(=O)Cc1ccc(OC)cc1`: the inhibition is -1.6%.

As usually defined, the inhibition is the drop in the measured response relative to a control, in per cent.

(Values after PubChem BioAssay AID1257 (The Scripps Research Institute Molecular Screening Center, 2008).)
